# Data as given in ChEMBL document CHEMBL1127739, “Newly discovered stereochemical requirements in the side-chain conformation of delta opioid agonists for recognizing opioid delta receptors” (J Med Chem, 1994).
# How the values were obtained:
# [1] = Selectivity is the ratio between IC50 values of [3H]CTOP and [3H][p-Cl-phe4]-DPDPE
# In short: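 Brain membranes were homogenised in 50 mM Tris-HCl pH 7.4, pelleted at 48000g, and preincubated at 25 °C for 30 min to strip endogenous peptides. Buffer contained BSA, bestatin, bacitracin, captopril and toluenesulfonyl fluoride. δ radioligand was [3H][D-Pen2,p-Cl-Phe4,D-Pen5]enkephalin 0.75 nM; μ was [3H]CTOP 0.5 nM. Ten concentrations over 800-fold, in duplicate. Nonspecific binding used 10 μM naltrexone. Incubated 25 °C for 3 h, then filtered and counted.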
# Mu-type opioid receptor = Mu-type opioid receptor (Cavia porcellus, UniProt P97266); experiment: Effective concentration was measured towards mu opioid receptor using guinea pig ileum (GPI, mu) bioassay in vitro; format: tissue-based
# In short: (§1)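 Electrically stimulated MVD (male ICR mice, 25–30 g) and GPI longitudinal muscle-myenteric plexus (male Hartley guinea pigs, 150–400 g) in 37 °C oxygenated Krebs, magnesium-free for MVD. Tension 1 g (MVD 0.5 g); stimulation 0.1 Hz, 0.4-ms pulses (MVD 2.0 ms), supramaximal voltage.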
# [2] = target: Delta-type opioid receptor (Mus musculus, UniProt P32300); experiment: Effective concentration was measured towards delta opioid receptor using mouse vas deferens(MVD, delta) bioassay in vitro; in short: as §1
# [3] = target: Opioid receptors; mu & delta (Homo sapiens) (UniProt P41143+P35372); experiment: Selectivity is the ratio between EC50 values GPI(mu) and MVD(delta); format: protein assay
# In short: as §1, with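 “voltage. Agonist applied 3 min; percent inhibition of contraction height.” for “voltage.”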
# Chain of Delta-type opioid receptor (P32300 whole entry): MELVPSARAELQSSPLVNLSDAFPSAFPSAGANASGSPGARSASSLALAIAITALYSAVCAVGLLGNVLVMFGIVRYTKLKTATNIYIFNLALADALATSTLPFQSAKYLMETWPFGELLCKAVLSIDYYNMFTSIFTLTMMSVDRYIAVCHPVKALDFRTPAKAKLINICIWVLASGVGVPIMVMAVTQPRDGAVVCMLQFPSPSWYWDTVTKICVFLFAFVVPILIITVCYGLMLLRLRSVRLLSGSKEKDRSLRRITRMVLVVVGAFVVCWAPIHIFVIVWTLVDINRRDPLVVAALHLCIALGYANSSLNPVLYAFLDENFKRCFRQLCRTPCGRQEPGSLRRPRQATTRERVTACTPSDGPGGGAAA
# Chain of Opioid receptors; mu & delta (Homo sapiens) (P35372 whole entry, looked up): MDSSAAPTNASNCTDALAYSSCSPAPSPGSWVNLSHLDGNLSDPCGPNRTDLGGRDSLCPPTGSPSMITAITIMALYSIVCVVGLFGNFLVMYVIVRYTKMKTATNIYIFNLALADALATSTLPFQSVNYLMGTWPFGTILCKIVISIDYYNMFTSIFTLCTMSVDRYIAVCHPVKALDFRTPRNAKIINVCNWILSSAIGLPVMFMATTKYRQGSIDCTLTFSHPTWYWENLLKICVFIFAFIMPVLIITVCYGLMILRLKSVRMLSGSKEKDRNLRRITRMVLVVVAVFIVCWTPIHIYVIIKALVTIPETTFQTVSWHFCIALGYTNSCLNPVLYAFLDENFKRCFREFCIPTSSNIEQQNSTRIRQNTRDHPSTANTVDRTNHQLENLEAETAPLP
# Chain of Opioid receptors; mu & delta (Homo sapiens) (P41143 whole entry, looked up): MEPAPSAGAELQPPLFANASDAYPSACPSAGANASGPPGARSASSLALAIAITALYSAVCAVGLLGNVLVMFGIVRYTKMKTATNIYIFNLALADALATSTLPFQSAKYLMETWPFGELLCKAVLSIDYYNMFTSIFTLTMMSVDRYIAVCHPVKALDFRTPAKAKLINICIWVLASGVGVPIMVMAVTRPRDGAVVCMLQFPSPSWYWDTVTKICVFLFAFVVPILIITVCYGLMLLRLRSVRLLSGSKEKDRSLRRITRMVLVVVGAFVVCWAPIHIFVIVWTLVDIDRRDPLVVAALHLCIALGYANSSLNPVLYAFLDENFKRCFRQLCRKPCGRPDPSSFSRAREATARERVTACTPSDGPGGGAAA
# Chain of Mu-type opioid receptor (P97266 whole entry): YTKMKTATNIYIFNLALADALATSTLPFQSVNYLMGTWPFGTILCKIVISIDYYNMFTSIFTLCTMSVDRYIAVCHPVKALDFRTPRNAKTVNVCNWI
SMILES,Selectivity [1],EC50 (Mu-type opioid receptor) [nM],EC50 [2] [nM],Selectivity [3]
Cc1cc(O)cc(C)c1[C@H](C)[C@H](N)C(=O)N[C@H](C)C(=O)N[C@@H](Cc1ccccc1)C(=O)N[C@@H](CC(=O)O)C(=O)N[C@H](C(=O)N[C@H](C(=O)NCC(N)=O)C(C)C)C(C)C,5740,3840,0.66,5820
Cc1cc(O)cc(C)c1[C@H](C)[C@H](N)C(=O)N[C@H]1C(=O)NCC(=O)N[C@@H](Cc2ccccc2)C(=O)N[C@@H](C(=O)O)C(C)(C)SSC1(C)C,3.4,293,168,1.74
